In ChEMBL document CHEMBL2203081 (Bioorg Med Chem Lett, 2012):

Key:
[1] = target: Tyrosine-protein kinase Tec (Homo sapiens) (UniProt P42680); test: Inhibition of TEC assessed as residual activity at 10 uM relative to control
[2] = target: Serine/threonine-protein kinase 36 (Homo sapiens) (UniProt Q9NRP7); test: Inhibition of STK36 assessed as residual activity at 10 uM relative to control
[3] = target: Serine/threonine-protein kinase Sgk1 (Homo sapiens) (UniProt O00141); test: Inhibition of SGK assessed as residual activity at 10 uM relative to control
[4] = target: Serine/threonine-protein kinase PAK 2 (Homo sapiens) (UniProt Q13177); test: Inhibition of PAK2 assessed as residual activity at 1 uM
[5] = target: Insulin receptor-related protein (Homo sapiens) (UniProt P14616); test: Inhibition of INSRR assessed as residual activity at 10 uM relative to control
[6] = target: Insulin receptor (Homo sapiens) (UniProt P06213); test: Inhibition of INSR assessed as residual activity at 10 uM relative to control
[7] = target: T1, NUAK family SNF1-like kinase 1 (Homo sapiens) (UniProt O60285); test: Inhibition of ARK5 assessed as residual activity at 10 uM relative to control
T1 sequence (whole entry): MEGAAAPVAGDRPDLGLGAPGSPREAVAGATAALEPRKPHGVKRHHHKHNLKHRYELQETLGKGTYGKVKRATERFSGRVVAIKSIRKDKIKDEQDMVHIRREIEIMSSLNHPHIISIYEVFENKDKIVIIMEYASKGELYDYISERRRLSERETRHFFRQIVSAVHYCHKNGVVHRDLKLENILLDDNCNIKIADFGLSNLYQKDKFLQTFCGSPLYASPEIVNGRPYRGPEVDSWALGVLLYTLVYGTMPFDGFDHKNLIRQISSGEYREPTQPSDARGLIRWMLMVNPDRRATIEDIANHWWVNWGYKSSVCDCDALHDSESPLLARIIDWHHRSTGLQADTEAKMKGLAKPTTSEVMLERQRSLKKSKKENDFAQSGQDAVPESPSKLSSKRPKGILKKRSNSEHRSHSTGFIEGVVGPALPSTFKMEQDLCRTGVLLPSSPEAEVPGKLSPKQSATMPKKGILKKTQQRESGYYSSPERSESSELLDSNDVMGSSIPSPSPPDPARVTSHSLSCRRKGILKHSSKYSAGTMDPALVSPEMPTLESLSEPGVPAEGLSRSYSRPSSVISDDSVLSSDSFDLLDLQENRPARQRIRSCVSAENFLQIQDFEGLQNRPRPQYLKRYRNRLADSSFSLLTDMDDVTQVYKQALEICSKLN

[8] = target: RAC-gamma serine/threonine-protein kinase (Homo sapiens) (UniProt Q9Y243); test: Inhibition of AKT3 assessed as residual activity at 10 uM relative to control
[9] = target: Atypical kinase COQ8B, mitochondrial (Homo sapiens) (UniProt Q96D53); test: Inhibition of ADCK4 assessed as residual activity at 10 uM relative to control
Atypical kinase COQ8B, mitochondrial (Homo sapiens), sequence (Q96D53 whole entry): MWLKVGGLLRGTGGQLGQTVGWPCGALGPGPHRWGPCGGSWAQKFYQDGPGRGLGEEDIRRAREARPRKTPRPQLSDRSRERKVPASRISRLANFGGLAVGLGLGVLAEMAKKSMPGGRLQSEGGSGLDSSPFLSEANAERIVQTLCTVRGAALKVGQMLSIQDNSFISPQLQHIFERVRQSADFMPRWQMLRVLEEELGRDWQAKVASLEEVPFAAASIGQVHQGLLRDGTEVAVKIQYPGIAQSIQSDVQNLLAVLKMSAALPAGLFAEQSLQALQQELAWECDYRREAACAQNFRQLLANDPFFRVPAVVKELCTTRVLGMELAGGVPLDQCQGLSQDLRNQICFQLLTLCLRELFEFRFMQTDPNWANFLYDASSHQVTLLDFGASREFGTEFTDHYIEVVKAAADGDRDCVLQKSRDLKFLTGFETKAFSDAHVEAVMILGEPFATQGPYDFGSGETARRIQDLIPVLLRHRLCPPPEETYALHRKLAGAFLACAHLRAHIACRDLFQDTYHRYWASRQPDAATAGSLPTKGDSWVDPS

[10] = target: Serine/threonine-protein kinase D2 (Homo sapiens) (UniProt Q9BZL6); test: Inhibition of PRKD2 assessed as residual activity at 10 uM relative to control
[11] = test system: Tyrosine-protein kinase ABL1 (Homo sapiens), P00519 [F317I]; test: Inhibition of phosphorylated ABL1 F317I mutant assessed as residual activity at 10 uM relative to control
[12] = test system: Tyrosine-protein kinase ABL1 (Homo sapiens), P00519 [E255K]; test: Inhibition of phosphorylated ABL1 E255K mutant assessed as residual activity at 10 uM relative to control
Plasma [13] = test: AUClast in Swiss albino mouse plasma at 10 mg/kg, po; type: ADME, organism-based; design: dose 10 mg/kg, route oral, time 0 - last; conditions: in vivo
How it was run: (§1)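 Male Swiss Albino mice, single dose given intravenously (1 mg/kg) or orally (10 mg/kg). Drug measured in plasma and brain, with AUClast taken for each. The brain/plasma ratio is based on AUClast, and oral bioavailability is derived from the IV and PO plasma data.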

[14] = target: Dual specificity tyrosine-phosphorylation-regulated kinase 3 (Homo sapiens) (UniProt O43781); test: Inhibition of DYRK3 assessed as residual activity at 1 uM
Dual specificity tyrosine-phosphorylation-regulated kinase 3 (Homo sapiens), sequence (O43781 whole entry): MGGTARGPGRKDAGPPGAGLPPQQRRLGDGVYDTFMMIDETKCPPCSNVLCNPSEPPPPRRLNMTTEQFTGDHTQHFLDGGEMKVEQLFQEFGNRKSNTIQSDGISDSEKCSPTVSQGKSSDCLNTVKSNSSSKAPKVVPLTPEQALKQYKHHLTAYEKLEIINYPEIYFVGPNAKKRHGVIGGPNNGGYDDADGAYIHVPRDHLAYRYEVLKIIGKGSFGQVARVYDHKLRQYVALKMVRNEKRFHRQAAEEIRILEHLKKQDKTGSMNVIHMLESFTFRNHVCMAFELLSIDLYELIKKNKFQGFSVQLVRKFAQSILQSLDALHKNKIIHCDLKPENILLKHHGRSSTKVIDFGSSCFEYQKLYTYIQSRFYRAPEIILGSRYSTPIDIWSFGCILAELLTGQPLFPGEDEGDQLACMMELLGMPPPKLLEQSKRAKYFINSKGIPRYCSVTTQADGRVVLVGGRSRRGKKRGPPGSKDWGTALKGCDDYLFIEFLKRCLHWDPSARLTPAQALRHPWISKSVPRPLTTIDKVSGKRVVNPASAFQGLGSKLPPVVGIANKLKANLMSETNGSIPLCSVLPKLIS
How it was run: (§2)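 Standard radioactivity-based enzymatic kinase assays on a 131-kinase panel run by the Dundee profiling service; residual kinase activity recorded.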

[15] = target: T1, NUAK family SNF1-like kinase 1 (Homo sapiens); test: Inhibition of NUAK1 assessed as residual activity at 10 uM
[16] = target: Homeodomain-interacting protein kinase 4 (Homo sapiens) (UniProt Q8NE63); test: Inhibition of HIPK4 assessed as residual activity at 10 uM relative to control
[17] = target: Dual specificity tyrosine-phosphorylation-regulated kinase 1A (Homo sapiens) (UniProt Q13627); test: Inhibition of DYRK1A assessed as residual activity at 10 uM; how it was run: as §2
[18] = target: Ephrin type-A receptor 8 (Homo sapiens) (UniProt P29322); test: Inhibition of EPHA8 assessed as residual activity at 10 uM relative to control
How it was run: (§3)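 Competition kinase-binding assay (KINOMEscan) across a non-redundant panel of 329 kinases beyond the radiometric panel; residual binding expressed relative to control.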

[19] = test system: Epidermal growth factor receptor (Homo sapiens), P00533 [L861Q]; test: Inhibition of EGFR L861Q mutant assessed as residual activity at 10 uM relative to control; type: protein assay; how it was run: as §3
[20] = target: Epidermal growth factor receptor (Homo sapiens) (UniProt P04626+P00533+Q15303+P21860); test: Inhibition of EGFR L747-T751del, Sins mutant assessed as residual activity at 10 uM relative to control; type: protein assay; how it was run: as §3
[21] = target: Cyclin-dependent kinase 2/cyclin A (Homo sapiens) (UniProt P24941+P20248+P78396); test: Inhibition of CDK2-Cyclin A assessed as residual activity at 10 uM; type: protein-complex assay
Mus musculus = test: Oral bioavailability in Swiss albino mouse at 10 mg/kg; type: ADME, organism-based; conditions: in vivo
[22] = target: Tyrosine-protein kinase Yes (Homo sapiens) (UniProt P07947); test: Inhibition of YES1 assessed as residual activity at 1 uM
Tyrosine-protein kinase Yes (Homo sapiens), sequence (P07947 2-543 limits assumed): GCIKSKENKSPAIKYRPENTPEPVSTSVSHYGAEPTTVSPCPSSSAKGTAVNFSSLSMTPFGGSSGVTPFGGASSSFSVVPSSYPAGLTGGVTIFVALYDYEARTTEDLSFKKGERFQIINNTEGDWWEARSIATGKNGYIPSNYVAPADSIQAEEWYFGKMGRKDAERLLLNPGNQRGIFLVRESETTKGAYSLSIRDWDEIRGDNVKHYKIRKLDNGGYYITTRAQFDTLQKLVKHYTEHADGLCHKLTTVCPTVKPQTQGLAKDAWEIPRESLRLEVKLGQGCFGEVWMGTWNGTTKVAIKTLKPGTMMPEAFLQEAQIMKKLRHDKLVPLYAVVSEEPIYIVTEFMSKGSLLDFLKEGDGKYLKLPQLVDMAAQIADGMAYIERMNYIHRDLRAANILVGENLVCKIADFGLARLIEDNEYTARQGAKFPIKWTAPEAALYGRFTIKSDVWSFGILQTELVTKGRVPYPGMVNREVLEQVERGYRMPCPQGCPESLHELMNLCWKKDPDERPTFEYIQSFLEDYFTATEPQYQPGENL

[23] = target: Angiopoietin-1 receptor (Homo sapiens) (UniProt Q02763); test: Inhibition of TIE2 assessed as residual activity at 1 uM
[24] = target: Myosin light chain kinase, smooth muscle (Homo sapiens) (UniProt Q15746); test: Inhibition of SmMLCK assessed as residual activity at 1 uM
Plasma [25] = test: AUClast in Swiss albino mouse plasma at 1 mg/kg, iv; type: ADME, organism-based; design: time 0 - last, dose 1 mg/kg, route intravenous; conditions: in vivo; how it was run: as §1
[26] = target: Cyclin-dependent kinase 17 (Homo sapiens) (UniProt Q00537); test: Inhibition of PCTK2 assessed as residual activity at 10 uM relative to control
Cyclin-dependent kinase 17 (Homo sapiens), sequence (Q00537 whole entry, looked up): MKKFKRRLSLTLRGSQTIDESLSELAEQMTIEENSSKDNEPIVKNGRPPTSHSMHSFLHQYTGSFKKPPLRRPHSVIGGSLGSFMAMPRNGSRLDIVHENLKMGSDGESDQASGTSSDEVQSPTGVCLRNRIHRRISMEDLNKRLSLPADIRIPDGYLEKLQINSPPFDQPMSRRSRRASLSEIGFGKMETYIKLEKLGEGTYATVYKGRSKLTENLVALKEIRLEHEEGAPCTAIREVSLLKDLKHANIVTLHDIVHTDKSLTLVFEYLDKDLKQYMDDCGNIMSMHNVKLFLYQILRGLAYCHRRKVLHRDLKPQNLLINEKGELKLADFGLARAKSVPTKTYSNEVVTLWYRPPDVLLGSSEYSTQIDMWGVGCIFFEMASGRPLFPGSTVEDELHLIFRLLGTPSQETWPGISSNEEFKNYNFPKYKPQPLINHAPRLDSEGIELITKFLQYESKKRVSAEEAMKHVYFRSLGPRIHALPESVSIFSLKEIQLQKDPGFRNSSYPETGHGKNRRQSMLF

[27] = target: Serine/threonine-protein kinase PAK 5 (Homo sapiens) (UniProt Q9P286); test: Inhibition of PAK7 assessed as residual activity at 10 uM relative to control
Serine/threonine-protein kinase PAK 5 (Homo sapiens), sequence (Q9P286 whole entry, looked up): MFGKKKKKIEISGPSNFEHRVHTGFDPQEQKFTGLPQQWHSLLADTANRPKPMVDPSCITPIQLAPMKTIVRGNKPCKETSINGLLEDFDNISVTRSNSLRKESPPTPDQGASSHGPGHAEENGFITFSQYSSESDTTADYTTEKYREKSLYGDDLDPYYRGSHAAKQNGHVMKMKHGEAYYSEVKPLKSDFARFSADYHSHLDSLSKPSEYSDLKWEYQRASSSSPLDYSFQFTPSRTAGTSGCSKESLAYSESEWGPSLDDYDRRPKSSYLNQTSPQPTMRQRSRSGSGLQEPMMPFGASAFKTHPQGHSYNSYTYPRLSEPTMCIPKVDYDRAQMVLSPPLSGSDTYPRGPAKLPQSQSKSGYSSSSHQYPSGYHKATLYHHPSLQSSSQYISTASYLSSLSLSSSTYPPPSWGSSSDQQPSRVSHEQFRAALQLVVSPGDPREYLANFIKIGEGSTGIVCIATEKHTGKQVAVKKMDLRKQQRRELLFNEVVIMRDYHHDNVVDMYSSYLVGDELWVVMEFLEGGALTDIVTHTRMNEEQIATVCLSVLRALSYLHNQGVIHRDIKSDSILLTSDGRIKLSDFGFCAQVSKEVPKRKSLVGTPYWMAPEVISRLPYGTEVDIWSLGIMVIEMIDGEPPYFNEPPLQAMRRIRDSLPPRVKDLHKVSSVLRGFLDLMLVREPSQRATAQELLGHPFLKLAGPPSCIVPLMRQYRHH

[28] = target: Serine/threonine-protein kinase MRCK beta (Homo sapiens) (UniProt Q9Y5S2); test: Inhibition of MRCKB assessed as residual activity at 10 uM relative to control
[29] = Inhibition of AMPK assessed as residual activity at 10 uM

Tyrosine-protein kinase Tec (Homo sapiens), sequence (P42680 whole entry): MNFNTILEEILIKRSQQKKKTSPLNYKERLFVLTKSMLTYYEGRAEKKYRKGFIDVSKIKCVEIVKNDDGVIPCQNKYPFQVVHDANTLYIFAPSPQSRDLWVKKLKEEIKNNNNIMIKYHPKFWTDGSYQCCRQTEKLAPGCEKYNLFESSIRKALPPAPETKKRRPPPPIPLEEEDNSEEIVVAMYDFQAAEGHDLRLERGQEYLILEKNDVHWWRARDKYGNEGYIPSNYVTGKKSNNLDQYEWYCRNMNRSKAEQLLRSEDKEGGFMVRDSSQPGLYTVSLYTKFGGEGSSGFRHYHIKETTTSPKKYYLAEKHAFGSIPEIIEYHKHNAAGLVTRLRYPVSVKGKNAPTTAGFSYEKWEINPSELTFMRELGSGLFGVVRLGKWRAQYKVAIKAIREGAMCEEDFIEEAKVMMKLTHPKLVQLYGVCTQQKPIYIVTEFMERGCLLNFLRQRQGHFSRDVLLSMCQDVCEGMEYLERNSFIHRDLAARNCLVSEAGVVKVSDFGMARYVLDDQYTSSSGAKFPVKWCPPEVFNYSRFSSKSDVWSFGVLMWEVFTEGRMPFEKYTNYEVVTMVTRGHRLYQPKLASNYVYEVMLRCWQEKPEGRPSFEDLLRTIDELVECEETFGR
Serine/threonine-protein kinase 36 (Homo sapiens), sequence (Q9NRP7 whole entry): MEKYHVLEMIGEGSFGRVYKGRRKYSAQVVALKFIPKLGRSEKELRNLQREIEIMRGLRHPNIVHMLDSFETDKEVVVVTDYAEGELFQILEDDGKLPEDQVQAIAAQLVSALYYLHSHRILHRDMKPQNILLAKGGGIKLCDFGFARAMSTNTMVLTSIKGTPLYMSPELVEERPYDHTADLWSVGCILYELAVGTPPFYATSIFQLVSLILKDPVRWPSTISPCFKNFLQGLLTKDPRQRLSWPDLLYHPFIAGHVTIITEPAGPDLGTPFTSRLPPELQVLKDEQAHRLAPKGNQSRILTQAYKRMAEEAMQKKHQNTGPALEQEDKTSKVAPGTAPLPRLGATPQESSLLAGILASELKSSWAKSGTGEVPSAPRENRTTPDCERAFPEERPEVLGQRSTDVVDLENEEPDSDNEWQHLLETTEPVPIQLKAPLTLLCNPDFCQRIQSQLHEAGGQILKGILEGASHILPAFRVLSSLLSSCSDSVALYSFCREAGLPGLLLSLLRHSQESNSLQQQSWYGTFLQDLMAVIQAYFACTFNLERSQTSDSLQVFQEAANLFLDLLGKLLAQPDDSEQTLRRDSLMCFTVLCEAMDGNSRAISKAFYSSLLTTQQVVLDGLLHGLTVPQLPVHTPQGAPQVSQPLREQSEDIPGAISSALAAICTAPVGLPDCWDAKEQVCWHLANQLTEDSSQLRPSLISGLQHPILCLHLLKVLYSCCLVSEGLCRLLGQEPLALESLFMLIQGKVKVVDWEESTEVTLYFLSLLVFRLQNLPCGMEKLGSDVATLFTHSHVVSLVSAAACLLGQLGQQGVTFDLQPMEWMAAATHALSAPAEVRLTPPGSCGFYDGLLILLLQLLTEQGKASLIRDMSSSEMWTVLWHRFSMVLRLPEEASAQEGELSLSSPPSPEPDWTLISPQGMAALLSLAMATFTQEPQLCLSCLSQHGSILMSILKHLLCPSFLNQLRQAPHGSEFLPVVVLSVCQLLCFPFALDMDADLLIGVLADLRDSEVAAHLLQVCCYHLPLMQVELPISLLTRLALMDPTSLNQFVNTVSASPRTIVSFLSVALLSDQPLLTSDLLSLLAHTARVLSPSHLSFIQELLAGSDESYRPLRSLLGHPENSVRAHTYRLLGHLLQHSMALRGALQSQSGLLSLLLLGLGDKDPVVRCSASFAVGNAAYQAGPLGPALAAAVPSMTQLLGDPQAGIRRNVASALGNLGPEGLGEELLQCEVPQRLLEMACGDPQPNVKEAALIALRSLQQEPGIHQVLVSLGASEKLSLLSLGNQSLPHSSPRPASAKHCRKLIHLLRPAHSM

SMILES: O=C(Nc1cccnc1)c1cc(-c2ccnc(F)c2)ccc1OCc1ccccc1
- Activity [1]: 53%
- Activity [2]: 63%
- Activity [3]: 33%
- Activity [4]: 116%
- Activity [5]: 71%
- Activity [6]: 44%
- Activity [7]: 50%
- Activity [8]: 51%
- Activity [9]: 26%
- Activity [10]: 74%
- Activity [11]: 38%
- Activity [12]: 75%
- AUClast (Plasma [13]): 635.3 ng·h/mL
- Activity [14]: 101%
- Activity [15]: 58%
- Activity [16]: 80%
- Activity [17]: 104%
- Activity [18]: 52%
- Activity [19]: 65%
- Activity [20]: 69%
- Activity [21]: 117%
- F (Mus musculus): 12.2%
- Activity [22]: 120%
- Activity [23]: 119%
- Activity [24]: 32%
- AUClast (Plasma [25]): 519.6 ng·h/mL
- Activity [26]: 75%
- Activity [27]: 69%
- Activity [28]: 59%
- Activity [29]: 90%
